This note sets out measurements from ChEMBL document CHEMBL4190321, “Novel 4/3-((4-oxo-5-(2-oxoindolin-3-ylidene)thiazolidin-2-ylidene)amino) benzenesulfonamides: Synthesis, carbonic anhydrase inhibitory activity, anticancer activity and molecular modelling studies” (Eur J Med Chem, 2017).

One assay deals with Carbonic anhydrase 9 (Homo sapiens, UniProt Q16790). Kind of assay: Inhibition of human transmembrane carbonic anhydrase 9 by stopped-flow CO2 hydrase assay.
Assay [1] relates to MCF7. Kind of assay: Antiproliferative activity against human MCF7 cells by MTT assay.
A further assay relates to Caco-2. Description: Antiproliferative activity against human Caco2 cells by MTT assay. Background: Tetrazolium assays rely on reduction of a dye to a coloured formazan, in cell work by metabolically active cells.
The target in a further assay is Carbonic anhydrase 4 (Homo sapiens, UniProt P22748). Kind of assay: Inhibition of human transmembrane carbonic anhydrase 4 by stopped-flow CO2 hydrase assay.
Sequence of Carbonic anhydrase 4 (P22748 whole entry): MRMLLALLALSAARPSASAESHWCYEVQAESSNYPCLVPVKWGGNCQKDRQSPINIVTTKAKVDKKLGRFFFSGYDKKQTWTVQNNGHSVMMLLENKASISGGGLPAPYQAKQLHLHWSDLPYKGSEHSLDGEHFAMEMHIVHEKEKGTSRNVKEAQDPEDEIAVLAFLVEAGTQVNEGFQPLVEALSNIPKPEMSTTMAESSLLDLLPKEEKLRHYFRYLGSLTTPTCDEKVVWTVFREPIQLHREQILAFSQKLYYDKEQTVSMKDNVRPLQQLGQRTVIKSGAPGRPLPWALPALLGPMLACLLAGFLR
In assay [2] the test system is MCF7. Description: Induction of apoptosis in human MCF7 cells assessed as decrease in Bcl-2 expression at IC50 by ELISA relative to control. The format is functional. Also noted: scale not given: the % may be the effect or the level left. In outline:
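MCF-7 cells were treated alongside a 1% DMSO control. Bcl-2 protein was measured with a colorimetric ELISA kit and reported in ng/ml. Data are mean ± SD of three separate experiments, and significance versus control was set at P < 0.05.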
Background: An ELISA detects its analyte on a solid surface through an enzyme-linked reagent.

For a further assay, the target named is Carbonic anhydrase 2 (Homo sapiens, UniProt P00918). Kind of assay: Inhibition of human cytosolic carbonic anhydrase 2 by stopped-flow CO2 hydrase assay.
In another assay the target is Carbonic anhydrase 1 (Homo sapiens, UniProt P00915). Kind of assay: Inhibition of human cytosolic carbonic anhydrase 1 by stopped-flow CO2 hydrase assay.
Sequence of Carbonic anhydrase 1 (P00915 whole entry): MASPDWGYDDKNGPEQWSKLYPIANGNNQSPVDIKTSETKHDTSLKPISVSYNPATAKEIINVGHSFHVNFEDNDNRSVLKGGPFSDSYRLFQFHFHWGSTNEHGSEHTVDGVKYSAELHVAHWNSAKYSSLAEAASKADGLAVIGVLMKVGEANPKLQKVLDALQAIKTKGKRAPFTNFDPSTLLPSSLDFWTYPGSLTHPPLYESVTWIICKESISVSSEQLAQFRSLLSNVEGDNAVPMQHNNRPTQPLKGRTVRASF

`NS(=O)(=O)c1ccc(NC2=NC(=O)CS2)cc1`: the Ki on Carbonic anhydrase 9 stood at 0.0045 µM.
Take `NS(=O)(=O)c1cccc(/N=C2\NC(=O)/C(=C3/C(=O)Nc4ccc(Cl)cc43)S2)c1`: the IC50 in the assay on MCF7 [1] is over 200 µM; in the assay on Caco-2, 5.87 µM. On Carbonic anhydrase 9, this compound yielded a Ki of 0.062 µM.
On to `NS(=O)(=O)c1cccc(/N=C2\NC(=O)/C(=C3/C(=O)Nc4ccc([N+](=O)[O-])cc43)S2)c1`, for which the figures for the IC50 with MCF7 [1] and in the assay with Caco-2 were over 200 µM and 20.6 µM, respectively. Moreover, the affinity on Carbonic anhydrase 9, expressed as Ki, was 0.048 µM.
Take `COc1ccc2c(c1)/C(=C1/S/C(=N/c3ccc(S(N)(=O)=O)cc3)NC1=O)C(=O)N2`: the values for the IC50 in the assay with MCF7 [1] and with Caco-2 were 125 µM and 98.3 µM, respectively. Further, the Ki on Carbonic anhydrase 9 is 0.0231 µM; at Carbonic anhydrase 4 it was over 10 µM.
Turning to `Cc1cc(C)c2c(c1)/C(=C1/S/C(=N/c3ccc(S(N)(=O)=O)cc3)NC1=O)C(=O)N2`, the IC50 in the assay on MCF7 [1] is over 200 µM; in the assay on Caco-2 it was 146 µM. At Carbonic anhydrase 9, the affinity corresponds to a Ki of 0.1 µM.
With `NS(=O)(=O)c1cccc(/N=C2\NC(=O)/C(=C3/C(=O)Nc4ccccc43)S2)c1`, the IC50 was over 200 µM with MCF7 [1] and 12.1 µM in the assay on Caco-2. At Carbonic anhydrase 9, this compound showed a Ki of 0.0161 µM.
Consider `CN1C(=O)/C(=C2\S/C(=N/c3ccc(S(N)(=O)=O)cc3)NC2=O)c2cc(Br)ccc21`, for which the results for the IC50 with MCF7 [1] and in the assay with Caco-2 were 196 µM and 13.2 µM, respectively. The compound further returned a Ki at Carbonic anhydrase 9 of 0.0389 µM.
Turning to `NS(=O)(=O)c1cccc(/N=C2\NC(=O)CS2)c1`, the inhibitory constant (Ki) at Carbonic anhydrase 9 worked out at 0.0177 µM.
As for `NS(=O)(=O)c1ccc(/N=C2\NC(=O)/C(=C3/C(=O)Nc4ccc(Cl)cc43)S2)cc1`, in the assay on MCF7 [2], the Activity is reported as 45%. The half-inhibitory concentration (IC50) with MCF7 [1] came out at 3.96 µM; in the assay with Caco-2, 20.3 µM. This compound also returned a Ki on Carbonic anhydrase 9 of 0.0624 µM.
Consider `NS(=O)(=O)c1cccc(/N=C2\NC(=O)/C(=C3/C(=O)N(Cc4ccccc4)c4ccccc43)S2)c1`, for which the figures for the IC50 with MCF7 [1] and in the assay on Caco-2 were over 200 µM and 103 µM, respectively. The compound further had an inhibition constant Ki on Carbonic anhydrase 9 of 0.17 µM.
As to `Cc1ccc2c(c1)/C(=C1/S/C(=N/c3ccc(S(N)(=O)=O)cc3)NC1=O)C(=O)N2`, the IC50 was over 200 µM in the assay with MCF7 [1] and 174 µM in the assay with Caco-2. On Carbonic anhydrase 9, the Ki was determined as 0.0721 µM.
For `NS(=O)(=O)c1ccc(/N=C2\NC(=O)/C(=C3/C(=O)N(Cc4ccccc4)c4ccc(Cl)cc43)S2)cc1`, the results for the IC50 in the assay with MCF7 [1] and in the assay with Caco-2 were 124 µM and 13.7 µM, respectively. In addition, at Carbonic anhydrase 9, the affinity corresponds to a Ki of 0.0906 µM.
Regarding `CN1C(=O)/C(=C2\S/C(=N/c3ccc(S(N)(=O)=O)cc3)NC2=O)c2cc(Cl)ccc21`, the IC50 in the assay on MCF7 [1] is over 200 µM; in the assay on Caco-2 it was 42.3 µM. At Carbonic anhydrase 9, this compound had a Ki of 0.123 µM.
Turning to `NS(=O)(=O)c1ccc(/N=C2\NC(=O)/C(=C3/C(=O)Nc4ccc(F)cc43)S2)cc1`, the IC50 in the assay with MCF7 [1] came out at 20.5 µM; with Caco-2 it was 59.9 µM. The compound further gave a Ki at Carbonic anhydrase 9 of 0.0266 µM.
Consider `NS(=O)(=O)c1cccc(/N=C2\NC(=O)/C(=C3/C(=O)Nc4ccc(Br)cc43)S2)c1`, for which the IC50 in the assay with MCF7 [1] was over 200 µM; in the assay on Caco-2 it was 10.8 µM. Besides, the inhibition constant (Ki) at Carbonic anhydrase 9 came out at 0.0159 µM.
The matching figures for `COc1ccc2c(c1)/C(=C1/S/C(=N/c3cccc(S(N)(=O)=O)c3)NC1=O)C(=O)N2`: over 200 µM, 8.39 µM and 0.0247 µM.
As for `NS(=O)(=O)c1ccc(/N=C2\NC(=O)/C(=C3/C(=O)Nc4ccc(Br)cc43)S2)cc1`, the IC50 in the assay on MCF7 [1] stood at 11.3 µM; with Caco-2 it was 42.3 µM. The compound further showed a Ki at Carbonic anhydrase 9 of 0.0666 µM.
Take `NS(=O)(=O)c1ccc(/N=C2\NC(=O)/C(=C3/C(=O)N(Cc4ccccc4)c4ccccc43)S2)cc1`: the IC50 in the assay on MCF7 [1] and in the assay on Caco-2 was over 200 µM in each case. Also, the Ki on Carbonic anhydrase 9 came out at 0.117 µM.
Regarding `CN1C(=O)/C(=C2\S/C(=N/c3ccc(S(N)(=O)=O)cc3)NC2=O)c2ccccc21`, the IC50 with MCF7 [1] came to 51.9 µM; in the assay on Caco-2, 163 µM. The compound further displayed a Ki on Carbonic anhydrase 9 of 0.146 µM.
On to `NS(=O)(=O)c1ccc(/N=C2\NC(=O)/C(=C3/C(=O)Nc4ccc([N+](=O)[O-])cc43)S2)cc1`, for which the IC50 in the assay on MCF7 [1] was over 200 µM; in the assay with Caco-2, 13.8 µM. On Carbonic anhydrase 9, this compound displayed a Ki of 0.0341 µM.
In the same order, the values of `NS(=O)(=O)c1ccc(/N=C2\NC(=O)/C(=C3/C(=O)N(Cc4ccccc4)c4ccc(Br)cc43)S2)cc1` are over 200 µM, 57.8 µM and 0.321 µM.
For the compound `NS(=O)(=O)c1ccc(/N=C2\NC(=O)/C(=C3/C(=O)Nc4ccccc43)S2)cc1`, the Ki at Carbonic anhydrase 2 is 0.023 µM; at Carbonic anhydrase 1 it was 0.631 µM; on Carbonic anhydrase 9, 0.047 µM; on Carbonic anhydrase 4 it was over 10 µM. The IC50 in the assay with MCF7 [1] and in the assay on Caco-2 was over 200 µM throughout.
Consider `COc1cccc2c1C(=O)c1c(O)c3c(c(O)c1C2=O)C[C@@](O)(C(=O)CO)C[C@@H]3O[C@H]1C[C@H](N)[C@H](O)[C@H](C)O1` [DOXORUBICIN], for which half-maximal inhibition in the assay with Caco-2 (IC50) required 3.83 µM.

By Ki is commonly meant a measure of affinity in units of concentration, obtained from inhibition or displacement. What is called IC50 is the concentration that inhibits the measured activity by half.
